Source: PubChem (several laboratories)
CYP2C19 activ: activators of human cytochrome P450 2C19 | P33261 | recombinant CYP2C19, luciferin-H EGE luminescence; stronger effect = higher value; 0 = fully inhibited enzyme, 1 = untreated enzyme | activation factor at 5 µM | 96,000 tested, under 10 active | AID 1025;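 active = activation factor of at least 2 at 5 µM in the primary screen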;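 note: 0 = wells with 2.5 mM tranylcypromine and 1 = vehicle-only wells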
Target sequence (P33261 whole entry, looked up): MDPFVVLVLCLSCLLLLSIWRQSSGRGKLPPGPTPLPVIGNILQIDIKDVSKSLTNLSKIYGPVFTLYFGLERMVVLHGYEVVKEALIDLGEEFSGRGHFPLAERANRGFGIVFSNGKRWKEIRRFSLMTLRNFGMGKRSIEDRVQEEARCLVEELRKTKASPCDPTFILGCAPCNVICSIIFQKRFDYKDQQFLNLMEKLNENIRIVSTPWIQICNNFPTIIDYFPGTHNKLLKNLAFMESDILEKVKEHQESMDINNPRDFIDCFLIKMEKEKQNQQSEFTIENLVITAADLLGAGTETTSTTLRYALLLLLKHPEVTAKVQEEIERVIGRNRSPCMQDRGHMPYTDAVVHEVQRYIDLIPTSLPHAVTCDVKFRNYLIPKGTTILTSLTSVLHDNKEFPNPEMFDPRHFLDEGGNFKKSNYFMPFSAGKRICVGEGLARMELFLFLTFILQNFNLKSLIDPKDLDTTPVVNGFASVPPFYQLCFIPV
CYP2C9 activ: increases human cytochrome P450 2C9 activity; P11712; recombinant CYP2C9, luciferin-H conversion, luminescence; stronger effect = higher value; factor 1 = untreated enzyme, 0 = blocked; activation factor at 5 µM; hit rate 1.4% among 96,000; AID 1024;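 active = activation factor of 2 or more for CYP2C9 at a 5 µM dose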;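 note: 0 = sulfaphenazole-blocked wells and 1 = vehicle-only wells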
Cav3 T inh: human Cav3.2 channel inhibition, primary screen; Cav3.2-expressing cells, Fluo-4 calcium fluorescence FDSS; stronger effect = lower value; B-score at 10 µM; hit rate 4% among 100,000; AID 449739;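 active = single-dose well whose peak fluorescence ratio is a statistical outlier from its plate by either plate-standardised score or position-corrected B-score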
CYP2C9 inh: human CYP2C9 inhibition; AID 777; CYP2C9 Supersomes, luciferin-H conversion, luminescence; inhibition, % at 5 µM; hit rate 20% among 96,000; P11712;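 active = blocking of liver enzyme CYP2C9 beyond about 50% at 5 µM, limit read from the data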
CYP2C19 inh: human CYP2C19 inhibition; P33261; CYP2C19 Supersomes, luciferin-H EGE luminescence, 30 min; inhibition, % at 5 µM; hit rate 21% among 96,000;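 active = CYP2C19 inhibition above a set limit at 5 µM in the primary screen, cut at about 50% in these data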;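 note: plate controls were negative control wells for no effect and 2.5 mM tranylcypromine positive control for full effect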
Rev-RRE block: HIV Rev-RRE protein-RNA interaction inhibition | hit rate 0.79% among 97,000 | Rev peptide-RRE RNA binding, FRET | P05866 | inhibition, % at 8 µM | AID 704;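 active = inhibition above the screen-wide mean plus 3 SD, cut at about 35% in these data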;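 note: 0% = median DMSO wells and 100% = median Neomycin B control wells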
Target sequence (P05866 whole entry, looked up): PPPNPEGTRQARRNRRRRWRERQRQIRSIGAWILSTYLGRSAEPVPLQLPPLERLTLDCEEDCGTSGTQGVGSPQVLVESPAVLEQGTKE
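Test system: labelled RRE RNA duplex and labelled Rev peptide. Times: 5 min compound–RNA preincubation, then 15 min with peptide, 25 °C. Doses: single-dose 8 µM. Measured by: FRET, excitation 480 nm, emission 540 nm donor and 671 nm acceptor. Measure: % inhibition of FRET ratio versus controls.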
* marks the source's active call; other numbers are inactive results; . = not tested or not shown. Most compounds without a hit are left out; they make up all but 27% or so of the library.

SMILES	CYP2C19 activ	CYP2C9 activ	Cav3 T inh	CYP2C9 inh	CYP2C19 inh	Rev-RRE block
Cc1ccc(Cn2ccc(NC(=O)c3cc(-c4ccccc4)on3)n2)cc1	0.9	1.1	-0.044	-6	6	3
Cc1csc(SCC(=O)Nc2ccccn2)n1	0.7	1	-0.34	1	33	4
CCCCn1c(SCC(=O)Nc2ccc(OC)cc2)nc2ccc(N3CCOCC3)cc2c1=O	0.2	0	-1.1	100*	84*	-7
Cc1cc(S(=O)(=O)Nc2cccc(O)c2)c(C)s1	0.1	0.7	-0.95	30	92*	4
CSc1oc(-c2ccco2)nc1S(=O)(=O)c1ccccc1	0.7	2.9*	1.1	-193	27	8
COc1ccc(CNC(=O)c2cc(-c3ccccc3OC)on2)cc1	1	2.7*	-0.97	-165	-2	6
Cc1cccc(NC(=O)N(C)Cc2cccs2)c1	0.6	1.3	-0.27	-28	44	2
CCCc1c(O)nc(SCCN(CC)CC)n(C(=O)c2ccccc2)c1=O	0.9	0.8	1.6	19	8	0
Cc1ccc(C2CC2C(=O)NNC(=S)Nc2cccc(C)c2)cc1 (stereo unspecified)	.	.	-8.7*	.	.	-3
CCN(CC)CCNC(=O)C1CCC(=O)N1CCc1ccccc1 (stereo unspecified)	0.9	1	-1	1	5	6
CCOC(=O)C(NC(=O)CC)(Nc1cc(C)on1)C(F)(F)F (stereo unspecified)	0.7	0.9	-1.5	11	31	1
COC(=O)c1cc(NC2c3ncccc3C(=O)N2Cc2ccccc2)cc(C(=O)OC)c1 (stereo unspecified)	0	0.3	0.0076	67*	96*	8
COc1ccc(-c2nc(-c3ccc(NC(=O)c4ccncc4)cc3)no2)cc1OC	1	0.7	0.28	29	1	-5
Cc1sc2ncnc(NCC(C)(C)N3CCOCC3)c2c1C	0.8	1	1.9	4	22	8
CC(=O)NCCc1ccc(S(=O)(=O)Nc2cccnc2)cc1	0.8	1	-0.47	5	19	3
COC(=O)C1N[C@@H]([C@@H](NC(=O)COc2ccccc2)C(=O)Nc2ccc(OC)cc2)SC1(C)C (stereo partly specified)	.	.	-0.86	.	.	.
CCOC(=O)C(C(=O)Nc1ccccc1C)C1CCCCC1 (stereo unspecified)	0.6	0.8	-0.55	24	35	2
Brc1ccc(-c2noc(CCc3ccccc3)n2)o1	0.5	0.9	-0.75	10	47	5
O=C(CN1CCN(c2ccccc2)CC1)Nc1c(C(=O)C2CC2)oc2ccccc12	.	.	-0.46	.	.	-1
CC(=O)C1=C(C)N(Cc2ccccc2)C(=O)N[C@H]1c1cccc(F)c1	.	.	0.12	.	.	.
COc1ccc(NC(=O)Nc2cc(C)ccc2OC(F)F)c(OC)c1	0.7	0.7	-4	30	33	9
CCOc1ccc(Oc2nc(Nc3ccc(C)cc3)nc(N(C)C)n2)nn1	1.1	1	0.036	-2	-7	5
CCn1c(SCC(=O)N2CCN(c3ccc(F)cc3)CC2)nnc1-c1ccncc1	0.8	0.7	0.27	27	19	-4
CCCC(=O)Nc1ccccc1-c1nnc(SC)[nH]c1=O	1.1	0.8	0.37	23	-8	11
CCN1CCN(C(c2cc(OC)c(OC)c(OC)c2)c2nnnn2C(C)C)CC1 (stereo unspecified)	0.9	1.1	0.35	-6	7	3
SMILES	CYP2C19 activ	CYP2C9 activ	Cav3 T inh	CYP2C9 inh	CYP2C19 inh	Rev-RRE block
CC1=NN(c2nc(-c3ccc(Cl)cc3)cs2)C(=O)C1	1.1	0.4	-0.98	60*	-8	0
Cc1nc(-c2ccccc2)sc1-c1nc(-c2cccs2)ncc1S(=O)(=O)c1ccccc1	0.8	0.4	-4.8*	62*	17	2
CCOC(=O)c1c(C)n(C)c2ccc(OC)c(NC(=O)CCN3CCSCC3)c12	0.8	0.6	0.079	44	22	5
Cc1c(Cl)cccc1NC(=O)COc1ccc(S(=O)(=O)N2CCOCC2)cc1	0.9	0.6	-4	39	11	6
COc1ccc(-c2[nH]ncc2/C=N\NS(=O)(=O)c2ccccc2)cc1OC	0.6	0.3	.	71*	43	5
CC1=C(CC(=O)c2ccc(Cl)cc2)C(=O)c2ccccc2C1=O	0.5	0.6	0.018	44	51*	18
CC1CCN(CCc2nc3cc(NC(=O)NC4CCCCC4)ccc3n2C)CC1	0.9	0.9	0.42	5	10	-1
C=CCOC(=O)C1=C(C)Nc2nnnn2C1c1cccs1 (stereo unspecified)	0.6	0.7	-0.023	28	45	-2
N=c1oc2ccc3ccccc3c2cc1-c1nnc2n1CCCCC2	0.8	2.1*	0.56	-115	24	4
COc1ccc(-n2cnnc2SCc2cnc(-c3ccccc3)s2)cc1	0.3	0.8	0.75	25	66*	4
O=S(=O)(NCc1ccc(F)cc1)c1cccc(S(=O)(=O)N2CCOCC2)c1	0.5	0.5	1.1	47	49	4
O=C(CC(=O)c1ccccc1)Nc1ccc2c(c1)OCCO2	0.8	1.1	0.028	-13	20	3
CCn1c(SC(C)C(=O)OC)nnc1-c1c[nH]c2ccccc12 (stereo unspecified)	0.3	1.1	0.98	-7	66*	3
O=S(=O)(NCC(c1cccnc1)N1CCN(c2ccc(F)cc2)CC1)c1ccc(F)cc1 (stereo unspecified)	0.2	0.3	-3.2	72*	84*	16
O=C(c1cc2ccccc2oc1=O)N1CCSC1c1ccco1 (stereo unspecified)	0.4	2.5*	1.2	-155	56*	2
CCOc1ccc(N2C(=O)CC(NCc3ccc(F)cc3)C2=O)cc1 (stereo unspecified)	0.8	0.9	0.64	15	16	0
COc1ccc2nc3c(cc2c1)c(NC(=O)c1cccs1)nn3CC(C)C	0.2	0.1	.	93*	78*	18
Cc1nn(-c2ccccc2)c2sc(C(=O)NNC(=O)COc3ccccc3)cc12	1	0.7	-0.46	32	2	6
Cc1ccc2nc3c(cc(C#N)c(=O)n3CC3CCCO3)c(=O)n2c1 (stereo unspecified)	1	0.9	1.6	13	2	.
O=C(Nc1nccs1)c1ccc(S(=O)(=O)NCc2cccs2)cc1	0.6	0.3	-0.037	70*	36	4
Cn1c(N)c(C(=O)NCc2ccccc2)sc1=S	0.5	0.6	0.015	38	53*	.
CCCc1ccc(-c2cc(C(=O)NCCc3ccc(S(N)(=O)=O)cc3)c3ccccc3n2)cc1	0.6	0	-0.37	98*	45	1
O=C(c1cccc(S(=O)(=O)N2CCOCC2)c1)N1CCCc2ccccc21	0.6	0.9	0.79	5	40	1
COCCNC(=O)C(OC(=O)c1cccs1)c1ccccc1 (stereo unspecified)	1	1.1	0.047	-8	4	6
Cc1nc(SCC(=O)NCCc2ccccc2)c2oc3ccccc3c2n1	0.4	0.4	-0.47	58*	65*	-8
